Converted amounts (≈) assume the structure as drawn.
Key:
[1] = test system: Mycobacterium tuberculosis; assay: Antimycobacterial activity against Mycobacterium tuberculosis H37Rv by agar dilution method; format: functional
How it was run: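 MIC99 was taken as the lowest concentration giving complete inhibition of bacterial growth.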

[2] = test system: Mycolicibacterium smegmatis; assay: Antimycobacterial activity against Mycobacterium smegmatis ATCC 14468 by agar dilution method; format: functional
How it was run: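 MC² (M. smegmatis) growth inhibition; MIC99 taken as the lowest concentration giving complete inhibition of bacterial growth, in µM.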

[3] = test system: Vero; assay: Cytotoxicity against african green monkey Vero cells after 72 hrs by MTT assay; format: cell-based; conditions: Chlorocebus sabaeus
How it was run: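 Vero cells exposed for 72 h; tested up to 62.5 µg/mL. Viability was read as cellular conversion of MTT to formazan, and IC50 was reported in µM.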

[4] = target: DNA gyrase subunit A (Mycolicibacterium smegmatis, UniProt Q59556); assay: Inhibition of Mycobacterium smegmatis DNA gyrase
How it was run: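 Inhibition of DNA supercoiling by M. smegmatis (MC²) gyrase, run under standard assay conditions. Varying compound amounts were tested against a fixed amount of enzyme, and IC50 was derived from that series. Relaxed circular DNA served as marker, 5% DMSO as solvent control, and moxifloxacin at 5 µg/mL as positive control.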

[5] = test system: Mus musculus; assay: Phototoxic effect in mouse assessed as ear thickness at 140 mg/kg administered before UV light exposure relative to control; format: ADME, organism-based; design: dose 140 mg/kg; conditions: in vivo
How it was run: (§1)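 Mice dosed at 140 mg/kg and exposed to UV immediately after dosing. Irradiation ended at 4 h. Ear thickness (mm) was measured at 0 (pre-dose), 4, 24, 48, 72 and 96 h, left and right ears averaged, mean ± SEM. Comparison was against vehicle controls (0.5% aqueous sodium carboxymethylcellulose, 10 mL/kg) and against the 0 h reading.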

[6] = test system: Mus musculus; assay: Phototoxic effect in UV light irradiated mouse assessed as ear thickness at 140 mg/kg, after 48 hrs relative to control; format: ADME, organism-based; design: dose 140 mg/kg; conditions: in vivo; how it was run: as §1
[7] = test system: Mus musculus; assay: Phototoxic effect in UV light irradiated mouse assessed as ear thickness at 140 mg/kg, after 4 hrs relative to control; format: ADME, organism-based; design: dose 140 mg/kg; conditions: in vivo; how it was run: as §1
[8] = test system: Mus musculus; assay: Phototoxic effect in UV light irradiated mouse assessed as ear thickness at 140 mg/kg, after 24 hrs relative to control; format: ADME, organism-based; design: dose 140 mg/kg; conditions: in vivo; how it was run: as §1
[9] = test system: Mus musculus; assay: Phototoxic effect in UV light irradiated mouse assessed as ear thickness at 140 mg/kg, after 96 hrs relative to control; format: ADME, organism-based; design: dose 140 mg/kg; conditions: in vivo; how it was run: as §1
[10] = test system: Mus musculus; assay: Phototoxic effect in UV light irradiated mouse assessed as ear thickness at 140 mg/kg, after 72 hrs relative to control; format: ADME, organism-based; design: dose 140 mg/kg; conditions: in vivo; how it was run: as §1
[11] = test system: Mycobacterium tuberculosis; assay: Antimycobacterial activity against Mycobacterium tuberculosis ATCC 35801 infected CD1 mouse lungs assessed as viable organisms at 50 mg/kg, ip after 35 days relative to control; format: functional; conditions: route intraperitoneal
How it was run: (§2)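 CD-1 mice infected intravenously with M. tuberculosis ATCC 35801; intraperitoneal treatment started 10 days after inoculation and continued for 10 days. At 35 days postinfection, spleens and right lungs were removed aseptically and viable organisms counted (log CFU). Counts were compared with vehicle-treated controls.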

[12] = test system: Mycobacterium tuberculosis; assay: Antimycobacterial activity against Mycobacterium tuberculosis ATCC 35801 infected CD1 mouse spleen assessed as viable organisms at 50 mg/kg, ip after 35 days relative to control; format: functional; conditions: route intraperitoneal; how it was run: as §2
[13] = test system: Mus musculus; assay: Phototoxic effect in UV light irradiated mouse assessed as number of mouse bearing erythema at 140 mg/kg, after 48 hrs relative to control; format: ADME, organism-based; design: dose 140 mg/kg; conditions: in vivo
How it was run: (§3)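 Mice received 140 mg/kg and were UV-irradiated immediately after dosing, irradiation ending at 4 h. Both ears were scored for erythema at 0, 4, 24, 48, 72 and 96 h, counted as the number of mice with erythema. Vehicle control was 0.5% aqueous sodium carboxymethylcellulose at 10 mL/kg.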

[14] = test system: Mus musculus; assay: Phototoxic effect in UV light irradiated mouse assessed as number of mouse bearing erythema at 140 mg/kg, after 96 hrs relative to control; format: ADME, organism-based; design: dose 140 mg/kg; conditions: in vivo; how it was run: as §3
[15] = test system: Mus musculus; assay: Phototoxic effect in UV light irradiated mouse assessed as number of mouse bearing erythema at 140 mg/kg, after 72 hrs relative to control; format: ADME, organism-based; design: dose 140 mg/kg; conditions: in vivo; how it was run: as §3
[16] = test system: Mus musculus; assay: Phototoxic effect in UV light irradiated mouse assessed as number of mouse bearing erythema at 140 mg/kg, after 4 hrs relative to control; format: ADME, organism-based; design: dose 140 mg/kg; conditions: in vivo; how it was run: as §3
[17] = test system: Mus musculus; assay: Phototoxic effect in UV light irradiated mouse assessed as number of mouse bearing erythema at 140 mg/kg, after 24 hrs relative to control; format: ADME, organism-based; design: dose 140 mg/kg; conditions: in vivo; how it was run: as §3
[18] = test system: Mus musculus; assay: Phototoxic effect in mouse assessed as number of mouse bearing erythema at 140 mg/kg administered before UV light exposure relative to control; format: ADME, organism-based; design: dose 140 mg/kg; conditions: in vivo; how it was run: as §3

DNA gyrase subunit A, sequence (Q59556 whole entry): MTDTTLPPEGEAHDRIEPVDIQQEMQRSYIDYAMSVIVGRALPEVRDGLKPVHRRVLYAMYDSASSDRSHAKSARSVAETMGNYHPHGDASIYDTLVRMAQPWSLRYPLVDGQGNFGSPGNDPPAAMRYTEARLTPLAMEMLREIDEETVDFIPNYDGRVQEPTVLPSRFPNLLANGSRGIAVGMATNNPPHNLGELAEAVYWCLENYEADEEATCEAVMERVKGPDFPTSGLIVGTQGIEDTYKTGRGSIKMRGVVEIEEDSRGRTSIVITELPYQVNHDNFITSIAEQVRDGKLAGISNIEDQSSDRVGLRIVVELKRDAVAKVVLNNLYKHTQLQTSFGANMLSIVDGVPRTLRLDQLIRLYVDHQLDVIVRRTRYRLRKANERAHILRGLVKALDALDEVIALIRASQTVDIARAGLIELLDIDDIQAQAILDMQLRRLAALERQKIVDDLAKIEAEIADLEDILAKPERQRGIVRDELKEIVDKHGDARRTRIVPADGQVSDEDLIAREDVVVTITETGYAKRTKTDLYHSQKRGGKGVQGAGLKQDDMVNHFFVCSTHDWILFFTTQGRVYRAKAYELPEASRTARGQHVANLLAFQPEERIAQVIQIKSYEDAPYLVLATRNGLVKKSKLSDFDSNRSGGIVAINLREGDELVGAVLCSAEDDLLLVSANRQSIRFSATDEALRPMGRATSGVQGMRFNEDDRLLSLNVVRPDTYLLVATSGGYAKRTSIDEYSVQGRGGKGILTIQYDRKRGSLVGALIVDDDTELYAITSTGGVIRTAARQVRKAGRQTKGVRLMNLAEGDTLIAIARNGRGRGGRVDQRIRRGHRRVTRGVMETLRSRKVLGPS

Compound | MIC99 [1] | MIC99 [2] | IC50 [3] | other results
Cc1onc(-c2c(F)cccc2F)c1C(=O)N1CCN(c2c(F)cc3c(=O)c(C(=O)O)cn4c3c2OCC4C)CC1 (configuration not stated) | 11 µM (≈ 6.25 µg/mL) | 44 µM (≈ 25 µg/mL) | – | –
COc1cc2c(cc1OC)CN(c1c(F)cc3c(=O)c(C(=O)O)cn4c3c1OCC4C)CC2 (configuration not stated) | 1.72 µM (≈ 0.782 µg/mL) | 13.8 µM (≈ 6.25 µg/mL) | > 138 µM | –
COc1cc2c(cc1OC)CN(c1c(F)c([N+](=O)[O-])c3c(=O)c(C(=O)O)cn4c3c1OCC4C)CC2 (configuration not stated) | 1.56 µM (≈ 0.779 µg/mL) | 12.5 µM (≈ 6.25 µg/mL) | 62.5 µM | –
CC1COc2c(N3CCc4ccccc4C3C(=O)NC(C)(C)C)c(F)c([N+](=O)[O-])c3c(=O)c(C(=O)O)cn1c23 (configuration not stated) | 1.45 µM (≈ 0.781 µg/mL) | 2.89 µM (≈ 1.56 µg/mL) | 116 µM | IC50 [4]: 92.8 µM
CC1COc2c(N3CCN(C)CC3)c(F)cc3c(=O)c(C(=O)O)cn1c23.Cl (configuration not stated) | – | – | – | Activity [5]: 0.29 mm; Activity [6]: 0.3 mm; Activity [7]: 0.32 mm; Activity [8]: 0.29 mm; Activity [9]: 0.35 mm; Activity [10]: 0.35 mm
CC1COc2c(N3CCn4cc(C(=O)O)nc4C3)c(F)c([N+](=O)[O-])c3c(=O)c(C(=O)O)cn1c23 (configuration not stated) | 0.19 µM (≈ 0.0899 µg/mL) | 6.61 µM (≈ 3.13 µg/mL) | 132 µM | Log10 cfu [11]: 6.08; Log10 cfu [12]: 6.11
CC1COc2c(N3CCN(Cc4ccc5c(c4)OCO5)CC3)c(F)c([N+](=O)[O-])c3c(=O)c(C(=O)O)cn1c23 (configuration not stated) | 2.96 µM (≈ 1.56 µg/mL) | 1.48 µM (≈ 0.779 µg/mL) | 119 µM | –
CC1CN(c2c(F)cc3c(=O)c(C(=O)O)cn4c3c2OCC4C)CC(C)O1 (configuration not stated) | 4.14 µM (≈ 1.56 µg/mL) | 4.14 µM (≈ 1.56 µg/mL) | > 166 µM | IC50 [4]: > 133 µM
CC1COc2c(N3CCC(n4c(=O)[nH]c5cc(Cl)ccc54)CC3)c(F)c([N+](=O)[O-])c3c(=O)c(C(=O)O)cn1c23 (configuration not stated) | 0.34 µM (≈ 0.19 µg/mL) | 1.39 µM (≈ 0.776 µg/mL) | 112 µM | –
CC1COc2c(N3CCN(C)C(c4ccccc4)C3)c(F)cc3c(=O)c(C(=O)O)cn1c23 (configuration not stated) | 14.3 µM (≈ 6.25 µg/mL) | 114 µM (≈ 50 µg/mL) | – | –
CC1COc2c(N3CCC4(CC3)OCCO4)c(F)c(N)c3c(=O)c(C(=O)O)cn1c23 (configuration not stated) | 3.72 µM (≈ 1.56 µg/mL) | 11.2 µM (≈ 4.68 µg/mL) | > 149 µM | –
CC1CN(c2c(F)c([N+](=O)[O-])c3c(=O)c(C(=O)O)cn4c3c2OCC4C)CC(C)O1 (configuration not stated) | 1.85 µM (≈ 0.78 µg/mL) | 1.85 µM (≈ 0.78 µg/mL) | 148 µM | IC50 [4]: > 119 µM
CC1COc2c(N3CCSCC3)c(F)c([N+](=O)[O-])c3c(=O)c(C(=O)O)cn1c23 (configuration not stated) | 1.91 µM (≈ 0.782 µg/mL) | 1.91 µM (≈ 0.782 µg/mL) | 153 µM | Activity [13]: Non-toxic; Activity [14]: Non-toxic; Activity [5]: 0.25 mm; Activity [6]: 0.29 mm; IC50 [4]: 122 µM; Activity [15]: Non-toxic; Activity [7]: 0.28 mm; Activity [16]: Non-toxic; Activity [17]: Non-toxic; Activity [8]: 0.29 mm; Activity [9]: 0.28 mm; Activity [18]: Non-toxic; Activity [10]: 0.28 mm
CC1COc2c(N3CCN(C(=O)C4COc5ccccc5O4)CC3)c(F)c([N+](=O)[O-])c3c(=O)c(C(=O)O)cn1c23 (configuration not stated) | 2.81 µM (≈ 1.56 µg/mL) | 11.3 µM (≈ 6.25 µg/mL) | 113 µM | –
CC1COc2c(N3CCC(n4c(=O)[nH]c5cc(Cl)ccc54)CC3)c(F)cc3c(=O)c(C(=O)O)cn1c23 (configuration not stated) | 1.52 µM (≈ 0.78 µg/mL) | 48.7 µM (≈ 25 µg/mL) | > 122 µM | –
CC1COc2c(N3CCc4ccccc4C3C(=O)NC(C)(C)C)c(F)cc3c(=O)c(C(=O)O)cn1c23 (configuration not stated) | 3.16 µM (≈ 1.56 µg/mL) | 50.7 µM (≈ 25 µg/mL) | 127 µM | –

From ChEMBL document CHEMBL1141647, “Novel ofloxacin derivatives: synthesis, antimycobacterial and toxicological evaluation” (Bioorg Med Chem Lett, 2008)
